Results as given in ChEMBL document CHEMBL1649163, “Surfactants, aromatic and isoprenoid compounds, and fatty acid biosynthesis inhibitors suppress Staphylococcus aureus production of toxic shock syndrome toxin 1” (2009).

Experiments:
Type in all cases: functional
[1] = system: Staphylococcus aureus; assay: microbe, parasite or virus in culture; conditions: 24 h
[2] = system: Staphylococcus aureus; assay: microbe, parasite or virus in culture; conditions: 24 h; remark: listed apart in the source
[3] = system: Staphylococcus aureus; assay: Effect on growth in Staphylococcus aureus MN8 at 75.00 mM after 24 hrs (reference value: 100%)
How it was run: (§1)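 Test-tube growth assay: 10 ml growth medium (brain heart infusion with 10% fetal bovine serum, MgCl2, L-glutamine) inoculated to 5 × 10^6 CFU/ml from a 24 h 37°C preculture. Compound diluted in medium, or dissolved in methanol with methanol-matched controls. After 24 h at 37°C with 5% CO2, OD600 and viable counts read. Growth given as % of CFU/ml of untreated controls in the same experiment.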

[4] = system: Staphylococcus aureus; assay: Effect on growth in Staphylococcus aureus MN8 at 0.75 mM after 24 hrs (reference value: 100%)
How it was run: as §1

[5] = system: Staphylococcus aureus; assay: Effect on growth in Staphylococcus aureus MN8 at 10.7 mM after 24 hrs (reference value: 100%)
How it was run: as §1

[6] = system: Staphylococcus aureus; assay: microbe, parasite or virus in culture; conditions: 24 h; remark: listed apart in the source
[7] = system: Staphylococcus aureus; assay: Effect on growth in Staphylococcus aureus MN8 at 0.20 % after 24 hrs (reference value: 100%)
How it was run: as §1

[8] = system: Staphylococcus aureus
[9] = system: Staphylococcus aureus; assay: Effect on growth in Staphylococcus aureus MN8 at 0.10 % after 24 hrs (reference value: 100%)
How it was run: as §1

[10] = system: Staphylococcus aureus; assay: Effect on growth in Staphylococcus aureus MN8 at 0.50 % after 24 hrs (reference value: 100%)
How it was run: as §1

[11] = system: Staphylococcus aureus; remark: listed apart in the source
[12] = system: Staphylococcus aureus; remark: listed apart in the source
[13] = system: Staphylococcus aureus; assay: microbe, parasite or virus in culture; conditions: 24 h; remark: listed apart in the source
[14] = system: Staphylococcus aureus; assay: Effect on growth in Staphylococcus aureus MN8 at 3.20 mM after 24 hrs (reference value: 100%)
How it was run: as §1

[15] = system: Staphylococcus aureus; assay: microbe, parasite or virus in culture; conditions: 24 h; remark: listed apart in the source
[16] = system: Staphylococcus aureus; assay: Effect on growth in Staphylococcus aureus MN8 at 6.40 mM after 24 hrs (reference value: 100%)
How it was run: as §1

[17] = system: Staphylococcus aureus; assay: Effect on growth in Staphylococcus aureus MN8 at 10.00 mM after 24 hrs (reference value: 100%)
How it was run: as §1

[18] = system: Staphylococcus aureus; assay: Effect on growth in Staphylococcus aureus MN8 at 5.00 mM after 24 hrs (reference value: 100%)
How it was run: as §1

[19] = system: Staphylococcus aureus; assay: microbe, parasite or virus in culture; conditions: 24 h; remark: listed apart in the source
[20] = system: Staphylococcus aureus; assay: Effect on growth in Staphylococcus aureus MN8 at 2.50 mM after 24 hrs (reference value: 100%)
How it was run: as §1

[21] = system: Staphylococcus aureus; assay: microbe, parasite or virus in culture; conditions: 24 h; remark: listed apart in the source
[22] = system: Staphylococcus aureus; assay: microbe, parasite or virus in culture; conditions: 24 h; remark: listed apart in the source
[23] = system: Staphylococcus aureus; assay: Effect on growth in Staphylococcus aureus MN8 at 9.0 mM after 24 hrs (reference value: 100%)
How it was run: as §1

[24] = system: Staphylococcus aureus; assay: microbe, parasite or virus in culture; conditions: 24 h; remark: listed apart in the source
[25] = system: Staphylococcus aureus; assay: Effect on growth in Staphylococcus aureus MN8 at 6.50 mM after 24 hrs (reference value: 100%)
How it was run: as §1

[26] = system: Staphylococcus aureus; assay: Effect on growth in Staphylococcus aureus MN8 at 0.65 mM after 24 hrs (reference value: 100%)
How it was run: as §1

[27] = system: Staphylococcus aureus; assay: microbe, parasite or virus in culture; conditions: 24 h; remark: listed apart in the source
[28] = system: Staphylococcus aureus; assay: microbe, parasite or virus in culture; conditions: 24 h; remark: listed apart in the source
[29] = system: Staphylococcus aureus; assay: microbe, parasite or virus in culture; conditions: 24 h; remark: listed apart in the source
[30] = system: Staphylococcus aureus; assay: Effect on growth in Staphylococcus aureus MN8 at 80.00 mM after 24 hrs (reference value: 100%)
How it was run: as §1

[31] = system: Staphylococcus aureus; assay: microbe, parasite or virus in culture; conditions: 24 h; remark: listed apart in the source
[32] = system: Staphylococcus aureus; assay: Effect on growth in Staphylococcus aureus MN8 at 120.00 mM after 24 hrs (reference value: 100%)
How it was run: as §1

[33] = system: Staphylococcus aureus; assay: Effect on growth in Staphylococcus aureus MN8 at 3.75 mM after 24 hrs (reference value: 100%)
How it was run: as §1

[34] = system: Staphylococcus aureus; assay: microbe, parasite or virus in culture; conditions: 24 h; remark: listed apart in the source

Work on `C=CC(=C)CCC=C(C)C` [MYRCENE] yielded an inhibition at 750 µM [1] of 60.3%, an inhibition at 75000 µM [2] of 75.2% and an Activity [3] of 76.5%. The Activity [4] was 110.8%.

`CCCCCCCCCCCC(=O)NCCOC(=O)C(CC(=O)[O-])S(=O)(=O)[O-].[Na+].[Na+]` (stereo not drawn) [DISODIUM LAURAMIDO MEA] was tested, and the Activity [5] was 29.4% and the inhibition at 10700 µM [6] was 0.4%.

For `Nc1ccc(C(=O)O)cc1` [AMINOBENZOIC ACID], the Activity [7] was 11.8% and the “inhibition (INH)” value [8] was 8.6%.

`OCc1ccccc1` [BENZYL ALCOHOL] was tested, and the Activity [9] was 49.7%, the Activity [10] was 8.9% and the “inhibition (INH)” value [11] was 13.8%. The “inhibition (INH)” value [12] was 43.5%.

With `NC(=O)c1ccccc1O` [SALICYLAMIDE] the Activity [9] was 61.5%, the Activity [10] was 14.5% and the “inhibition (INH)” value [11] was 11.3%. For the same molecule, the “inhibition (INH)” value [12] was 49.2%.

Molecule `CC1CCC(C(C)C)C(O)C1` (stereo not drawn) [MENTHOL] has an inhibition at 3200 µM [13] of 24.4%, an Activity [14] of 119.5% and an inhibition at 6400 µM [15] of 1.8%. It also gave an Activity [16] of 32.2%.

Work on `CCCCCCCCCCCCCCOCCOCCOCCOC(=O)CCCCCCCCCCCCC` yielded an Activity [17] of 143.3%, an Activity [18] of 108% and an inhibition at 5000 µM [19] of 47.4%. The Activity [20] was 106.6%, the inhibition at 2500 µM [21] was 64.9% and the inhibition at 10000 µM [22] was 22.2%.

In the case of `COC(=O)c1ccc(O)cc1` [METHYLPARABEN], the Activity [9] is reported as 21.4% and the “inhibition (INH)” value [12] is reported as 20.7%.

For `CC(=O)N[C@@H](Cc1ccc(O)cc1)C(=O)O` [ACETYL TYROSINE], the Activity [9] was 47.5%, the Activity [10] was 19.9% and the “inhibition (INH)” value [11] was 47.1%. The “inhibition (INH)” value [12] was 71.5%.

`CCCCCCCCCCCCOCCOCCOCCO` showed an Activity [23] of 7.3% and an inhibition at 9000 µM [24] of 1%.

`CC1=CCC(O)(C(C)C)CC1` (stereo not drawn) [TERPINEOL] gave an Activity [25] of 90.5%, an Activity [26] of 112.7% and an inhibition at 6500 µM [27] of 12.4%. For the same molecule, the inhibition at 650 µM [28] was 82.3%.

Molecule `C/C=C/C/C=C/CCC(=O)[C@H]1O[C@H]1C(N)=O` [CERULENIN] has an inhibition at 120000 µM [29] of 10.7%, an Activity [30] of 235.1% and an inhibition at 80000 µM [31] of 8.4%. The Activity [32] was 50%.

With `CC(C)=CCC/C(C)=C/CO` [GERANIOL] the inhibition at 750 µM [1] was 0.7%, the Activity [33] was 3.9% and the Activity [4] was 19.3%.

For `CCCCCCCCCCCCN(CCC(=O)O)CCC(=O)O` [SODIUM LAURIMINODIPROPIONIC ACID], the inhibition at 2200 µM [34] was 1%.

`CCCCCCCCCCCC1=NCC[N+]1(CCOCC(=O)[O-])CC(=O)[O-].[Na+].[Na+].[OH-]` (stereo not drawn) [DISODIUM LAUROAMPHODIACETATE] showed an Activity [5] of 11.3% and an inhibition at 10700 µM [6] of 1%.
